Results taken from ChEMBL document CHEMBL4342523, “Discovery and Development of S6821 and S7958 as Potent TAS2R8 Antagonists” (J Med Chem, 2020).
≈ marks a conversion by molar mass, not a printed value. Calls of active or inactive are those of the source. No cut-off for these calls is given here.

Key:
[1] = molecular target: Taste receptor type 2 member 3 (Homo sapiens) (UniProt Q9NYW6); assay: Antagonist activity at recombinant human TAS2R3 transiently expressed in HEK293T co-expressing Galpha16gust44 assessed as inhibition of chloroquine-induced intracellular calcium level by measuring remaining activity at 25 uM by fluo-4AM dye based FLIPR assay relative to control; type: functional, cell-based
[2] = molecular target: Taste receptor type 2 member 13 (Homo sapiens) (UniProt Q9NYV9); assay: Antagonist activity at recombinant human TAS2R13 transiently expressed in HEK293T co-expressing Galpha16gust44 assessed as inhibition of oxyphenonium-induced intracellular calcium level by measuring remaining activity at 25 uM by fluo-4AM dye based FLIPR assay relative to control; type: functional, cell-based
[3] = molecular target: Taste receptor type 2 member 30 (Homo sapiens) (UniProt P59541); assay: Antagonist activity at recombinant human TAS2R30 transiently expressed in HEK293T co-expressing Galpha16gust44 assessed as inhibition of denatonium-induced intracellular calcium level by measuring remaining activity at 25 uM by fluo-4AM dye based FLIPR assay relative to control; type: functional, cell-based
[4] = molecular target: Taste receptor type 2 member 39 (Homo sapiens) (UniProt P59534); assay: Antagonist activity at recombinant human TAS2R39 transiently expressed in HEK293T co-expressing Galpha16gust44 assessed as inhibition of ranitidine-induced intracellular calcium level by measuring remaining activity at 25 uM by fluo-4AM dye based FLIPR assay relative to control; type: functional, cell-based
[5] = molecular target: Taste receptor type 2 member 16 (Homo sapiens) (UniProt Q9NYV7); assay: Antagonist activity at recombinant human TAS2R16 transiently expressed in HEK293T co-expressing Galpha16gust44 assessed as inhibition of salicin-induced intracellular calcium level by measuring remaining activity at 25 uM by fluo-4AM dye based FLIPR assay relative to control; type: functional, cell-based
[6] = Ratio of solubility of the compound in pH 7.1 buffer measured after 24 hrs to IC50 for antagonist activity at recombinant human TAS2R8 expressed in cells co-expressing Galpha16gust44 assessed as inhibition of andrographolide-induced intracellular calcium level; type: cell-based
[7] = Stability of the compound in pH 7.1 buffer assessed as parent compound remaining measured after 24 hrs at 100 degC; type: physicochemical; conditions: read-out: Stability
Homo sapiens = assay: In vivo antagonist activity at TAS2R8 in human assessed as reduction in coffee-inudced bitterness at 5 uM by 2-AFC test; type: functional
Method in brief: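 Paired coffee test: 1.5× coffee with milk versus same with 5 μM compound added from ethanol stock; trained panelists chose the more bitter sample; 17 panelists × 3 replicates (51 responses).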

[8] = molecular target: Taste receptor type 2 member 7 (Homo sapiens) (UniProt Q9NYW3); assay: Antagonist activity at recombinant human TAS2R7 transiently expressed in HEK293T co-expressing Galpha16gust44 assessed as inhibition of chloroquine-induced intracellular calcium level by measuring remaining activity at 25 uM by fluo-4AM dye based FLIPR assay relative to control; type: functional, cell-based
[9] = molecular target: Taste receptor type 2 member 4 (Homo sapiens) (UniProt Q9NYW5); assay: Antagonist activity at recombinant human TAS2R4 transiently expressed in HEK293T co-expressing Galpha16gust44 assessed as inhibition of chloroquine-induced intracellular calcium level by measuring remaining activity at 25 uM by fluo-4AM dye based FLIPR assay relative to control; type: functional, cell-based
[10] = molecular target: T1, Taste receptor type 2 member 14 (Homo sapiens) (UniProt Q9NYV8); assay: Antagonist activity at recombinant human TAS2R14 transiently expressed in HEK293T co-expressing Galpha16gust44 assessed as inhibition of aristolochic acid-induced intracellular calcium level by measuring remaining activity at 25 uM by fluo-4AM dye based FLIPR assay relative to control; type: functional, cell-based
T1 sequence (whole entry): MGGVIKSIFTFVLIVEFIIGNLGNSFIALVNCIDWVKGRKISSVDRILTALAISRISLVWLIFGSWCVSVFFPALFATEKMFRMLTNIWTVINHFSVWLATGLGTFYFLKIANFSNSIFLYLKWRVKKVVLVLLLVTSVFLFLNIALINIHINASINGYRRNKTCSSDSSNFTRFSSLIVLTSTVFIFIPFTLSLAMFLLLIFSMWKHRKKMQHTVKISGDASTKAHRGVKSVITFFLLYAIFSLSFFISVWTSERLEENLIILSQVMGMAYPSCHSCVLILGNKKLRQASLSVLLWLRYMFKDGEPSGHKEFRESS

[11] = molecular target: Taste receptor type 2 member 5 (Homo sapiens) (UniProt Q9NYW4); assay: Antagonist activity at recombinant human TAS2R5 transiently expressed in HEK293T co-expressing Galpha16gust44 assessed as inhibition of picoline-induced intracellular calcium level by measuring remaining activity at 25 uM by fluo-4AM dye based FLIPR assay relative to control; type: functional, cell-based
[12] = Stability of the compound in pH 2.8 buffer assessed as parent compound remaining measured after 24 hrs at 100 degC; type: physicochemical; conditions: read-out: Stability
[13] = Solubility of the compound in pH 7.1 buffer measured after 24 hrs; type: physicochemical
[14] = molecular target: Taste receptor type 2 member 41 (Homo sapiens) (UniProt P59536); assay: Antagonist activity at recombinant human TAS2R41 transiently expressed in HEK293T co-expressing Galpha16gust44 assessed as inhibition of picric acid-induced intracellular calcium level by measuring remaining activity at 25 uM by fluo-4AM dye based FLIPR assay relative to control; type: functional, cell-based
[15] = molecular target: T2, Taste receptor type 2 member 8 (Homo sapiens, UniProt Q9NYW2); assay: Antagonist activity at recombinant human TAS2R8 stably expressed in cells co-expressing Galpha16gust44 assessed as inhibition of andrographolide-induced intracellular calcium level measured for 100 secs by fluo-4 dye based FLIPR assay; type: functional, cell-based
T2 sequence (Q9NYW2 whole entry): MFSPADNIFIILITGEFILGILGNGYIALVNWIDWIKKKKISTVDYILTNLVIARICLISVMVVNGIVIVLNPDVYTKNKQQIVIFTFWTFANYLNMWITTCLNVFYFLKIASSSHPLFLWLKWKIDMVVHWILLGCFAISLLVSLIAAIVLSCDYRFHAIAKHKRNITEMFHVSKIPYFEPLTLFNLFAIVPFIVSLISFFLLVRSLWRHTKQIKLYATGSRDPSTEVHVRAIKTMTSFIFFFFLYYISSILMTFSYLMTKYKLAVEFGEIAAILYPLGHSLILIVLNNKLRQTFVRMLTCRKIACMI
Method in brief: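 Recombinant cells stably expressing G16t44 chimera and TAS2R8 (clones isolated by limiting dilution), plated 24 h before assay; loaded with fluo-4 in PBS 60 min, washed, rested 15 min in dark at RT. Andrographolide agonist at its EC80, premixed with antagonist and added together; final DMSO 0.5%. Baseline read 10 s, then fluorescence followed 100 s on FLIPR.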

[16] = molecular target: T3, Taste receptor type 2 member 8 (Homo sapiens) (UniProt Q9NYW2); assay: Antagonist activity at recombinant human TAS2R8 transiently expressed in HEK293T co-expressing Galpha16gust44 assessed as inhibition of andrographolide-induced intracellular calcium level by measuring remaining activity at 25 uM by fluo-4AM dye based FLIPR assay relative to control; type: functional, cell-based
T3 sequence (whole entry): T2 sequence (Q9NYW2 whole entry)

Taste receptor type 2 member 13 (Homo sapiens), sequence (Q9NYV9 whole entry): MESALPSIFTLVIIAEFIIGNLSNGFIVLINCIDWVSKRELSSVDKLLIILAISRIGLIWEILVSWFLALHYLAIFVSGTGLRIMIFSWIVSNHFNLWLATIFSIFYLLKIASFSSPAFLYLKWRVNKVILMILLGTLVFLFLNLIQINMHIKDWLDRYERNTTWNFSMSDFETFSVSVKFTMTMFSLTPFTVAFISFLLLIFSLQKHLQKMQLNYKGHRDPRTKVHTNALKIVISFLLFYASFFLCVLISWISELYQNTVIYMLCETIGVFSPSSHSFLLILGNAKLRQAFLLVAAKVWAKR
Taste receptor type 2 member 30 (Homo sapiens), sequence (P59541 whole entry): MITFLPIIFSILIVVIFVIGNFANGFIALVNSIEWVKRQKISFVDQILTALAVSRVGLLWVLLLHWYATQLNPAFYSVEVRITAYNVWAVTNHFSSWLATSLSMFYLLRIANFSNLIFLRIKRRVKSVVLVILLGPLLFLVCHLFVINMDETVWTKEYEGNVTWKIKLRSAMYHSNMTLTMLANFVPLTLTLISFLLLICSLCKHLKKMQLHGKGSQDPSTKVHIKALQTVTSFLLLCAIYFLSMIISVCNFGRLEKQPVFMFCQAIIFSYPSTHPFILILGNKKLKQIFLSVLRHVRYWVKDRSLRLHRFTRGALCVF
Taste receptor type 2 member 7 (Homo sapiens), sequence (Q9NYW3 whole entry): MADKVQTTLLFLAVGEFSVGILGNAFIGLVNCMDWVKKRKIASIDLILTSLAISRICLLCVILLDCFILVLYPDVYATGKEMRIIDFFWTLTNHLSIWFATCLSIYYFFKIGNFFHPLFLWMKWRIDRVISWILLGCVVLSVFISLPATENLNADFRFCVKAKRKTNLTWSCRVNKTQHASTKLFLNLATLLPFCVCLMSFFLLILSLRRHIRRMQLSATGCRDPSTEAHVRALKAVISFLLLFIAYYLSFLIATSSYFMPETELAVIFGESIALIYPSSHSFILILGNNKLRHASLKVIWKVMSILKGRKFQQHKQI
Taste receptor type 2 member 5 (Homo sapiens), sequence (Q9NYW4 whole entry): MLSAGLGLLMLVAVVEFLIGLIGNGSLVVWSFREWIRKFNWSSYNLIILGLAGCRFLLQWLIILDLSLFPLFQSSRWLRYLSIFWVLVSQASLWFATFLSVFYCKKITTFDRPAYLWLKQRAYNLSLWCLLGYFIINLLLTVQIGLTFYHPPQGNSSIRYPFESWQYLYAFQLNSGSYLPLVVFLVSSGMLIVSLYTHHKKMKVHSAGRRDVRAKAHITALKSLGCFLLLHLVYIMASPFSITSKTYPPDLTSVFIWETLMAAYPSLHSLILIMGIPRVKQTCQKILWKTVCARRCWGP
Taste receptor type 2 member 39 (Homo sapiens), sequence (P59534 whole entry): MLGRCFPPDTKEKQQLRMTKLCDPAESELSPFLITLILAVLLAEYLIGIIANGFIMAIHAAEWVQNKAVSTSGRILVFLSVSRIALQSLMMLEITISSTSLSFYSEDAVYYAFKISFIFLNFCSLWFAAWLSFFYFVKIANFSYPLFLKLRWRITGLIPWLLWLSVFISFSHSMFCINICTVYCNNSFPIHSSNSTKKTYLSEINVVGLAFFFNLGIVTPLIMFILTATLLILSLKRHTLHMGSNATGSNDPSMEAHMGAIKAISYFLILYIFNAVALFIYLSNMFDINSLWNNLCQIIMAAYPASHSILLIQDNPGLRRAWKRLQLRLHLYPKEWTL
Taste receptor type 2 member 3 (Homo sapiens), sequence (Q9NYW6 whole entry): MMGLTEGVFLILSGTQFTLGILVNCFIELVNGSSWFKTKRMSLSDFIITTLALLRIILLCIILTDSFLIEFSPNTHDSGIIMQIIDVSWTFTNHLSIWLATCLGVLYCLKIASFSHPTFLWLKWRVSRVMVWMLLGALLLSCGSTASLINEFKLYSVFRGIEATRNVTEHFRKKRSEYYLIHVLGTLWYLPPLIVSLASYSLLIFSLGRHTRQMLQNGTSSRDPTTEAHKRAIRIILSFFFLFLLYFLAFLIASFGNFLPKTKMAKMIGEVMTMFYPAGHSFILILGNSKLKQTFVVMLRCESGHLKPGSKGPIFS
Taste receptor type 2 member 4 (Homo sapiens), sequence (Q9NYW5 whole entry): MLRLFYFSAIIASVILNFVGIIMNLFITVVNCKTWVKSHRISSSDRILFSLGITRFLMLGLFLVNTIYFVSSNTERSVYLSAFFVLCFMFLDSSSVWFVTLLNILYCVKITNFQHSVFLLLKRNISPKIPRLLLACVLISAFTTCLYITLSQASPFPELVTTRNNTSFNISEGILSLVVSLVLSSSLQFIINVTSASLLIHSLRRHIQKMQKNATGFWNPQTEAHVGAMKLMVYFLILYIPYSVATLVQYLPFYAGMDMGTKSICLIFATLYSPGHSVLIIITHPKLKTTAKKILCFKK
Taste receptor type 2 member 41 (Homo sapiens), sequence (P59536 whole entry): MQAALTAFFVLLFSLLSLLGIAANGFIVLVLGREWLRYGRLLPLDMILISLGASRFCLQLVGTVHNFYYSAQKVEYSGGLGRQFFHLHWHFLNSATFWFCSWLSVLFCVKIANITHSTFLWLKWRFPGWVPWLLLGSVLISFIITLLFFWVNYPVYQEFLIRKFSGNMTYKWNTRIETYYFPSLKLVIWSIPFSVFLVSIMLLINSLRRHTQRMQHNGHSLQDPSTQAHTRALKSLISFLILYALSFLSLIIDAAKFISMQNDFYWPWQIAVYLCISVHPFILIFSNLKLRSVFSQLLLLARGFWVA
Taste receptor type 2 member 16 (Homo sapiens), sequence (Q9NYV7 whole entry): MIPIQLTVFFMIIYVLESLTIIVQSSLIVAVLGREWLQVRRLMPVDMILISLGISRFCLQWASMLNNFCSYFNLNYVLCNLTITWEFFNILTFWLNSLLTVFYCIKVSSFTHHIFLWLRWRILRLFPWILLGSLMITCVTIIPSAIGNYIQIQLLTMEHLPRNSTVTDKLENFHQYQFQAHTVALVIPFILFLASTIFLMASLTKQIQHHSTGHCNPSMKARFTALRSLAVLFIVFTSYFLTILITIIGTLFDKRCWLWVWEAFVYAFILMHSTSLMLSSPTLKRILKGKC

| Activity [1] [%] | Activity [2] [%] | Activity [3] [%] | Activity [4] [%] | Activity [5] [%] | remaining at 24 h [7] [%] | Activity [8] [%] | Activity [9] [%] | Activity [10] [%] | Activity [11] [%] | remaining at 24 h [12] [%] | solubility at 24 h [13] [µM] | Activity [14] [%] | IC50 [15] [nM] | Activity [16] [%] | SMILES | Ratio [6] | Activity (Homo sapiens) |
| --- | --- | --- | --- | --- | --- | --- | --- | --- | --- | --- | --- | --- | --- | --- | --- | --- | --- |
| 72 | 95 | 43 | 150 | 88 | > 99 | 92 | 215 | 97 | 100 | > 99 | 72 (≈ 29.5 µg/mL) | 133 | 60 | 7 | Cc1noc(C)c1Cn1cc(N2C(=O)N(Cc3cccc(O)c3)C(C)(C)C2=O)cn1 | 1290 | Active |
| 103 | 127 | 112 | 74 | 98 | 55 | 93 | 117 | 124 | 103 | > 99 | 244 (≈ 93.1 µg/mL) | 99 | 20 | 13 | Cc1noc(C)c1Cn1cc(N2C(=O)CN(Cc3cccc(O)c3)C2=O)cn1 | 11600 | >78% |
